In ChEMBL document CHEMBL3045880, “Design and syntheses of novel N-(benzothiazol-5-yl)-4,5,6,7-tetrahydro-1H-isoindole-1,3(2H)-dione and N-(benzothiazol-5-yl)isoindoline-1,3-dione as potent protoporphyrinogen oxidase inhibitors” (J Agric Food Chem, 2011):

How the values were obtained:
[1] = test system: Abutilon theophrasti; experiment: Herbicidal activity against Abutilon theophrasti (velvetleaf) assessed as growth inhibition at 150 g/ha postemergence treatment measured after 15 days by Greenhouse test; assay type: functional; details: post-emergence, 360 h, read-out: GI
Procedure, shortened: (§1)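 Test compounds were made up as 100 g/L emulsifiable concentrates (DMF solvent, Tween-80 emulsifier) and diluted with water. About 20 seeds were sown 1–3 cm deep in clay soil (pH 6.5, 1.6% organic matter) in 9.5 cm pots, kept at 15–30 °C and 50% RH. Postemergence spray was applied to dicots at the 2-leaf stage and monocots at the 1-leaf stage. Controls were untreated and solvent-treated. Injury was scored visually at 15 days, with three replicates.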

[2] = test system: Amaranthus retroflexus; experiment: Herbicidal activity against Amaranthus retroflexus assessed as growth inhibition at 150 g/ha postemergence treatment measured after 15 days by Greenhouse test; assay type: functional; details: post-emergence, 360 h, read-out: GI; procedure, shortened: as §1
[3] = test system: Setaria faberi; experiment: Herbicidal activity against Setaria faberi (Giant Foxtail) assessed as growth inhibition at 150 g/ha postemergence treatment measured after 15 days by Greenhouse test; assay type: functional; details: post-emergence, 360 h, read-out: GI; procedure, shortened: as §1
[4] = test system: Digitaria sanguinalis; experiment: Herbicidal activity against Digitaria sanguinalis (hairy crabgrass) assessed as growth inhibition at 150 g/ha postemergence treatment measured after 15 days by Greenhouse test; assay type: functional; details: post-emergence, 360 h, read-out: GI; procedure, shortened: as §1
[5] = test system: Echinochloa crus-galli; experiment: Herbicidal activity against Echinochloa crus-galli (barnyard grass) assessed as growth inhibition at 150 g/ha postemergence treatment measured after 15 days by Greenhouse test; assay type: functional; details: post-emergence, 360 h, read-out: GI; procedure, shortened: as §1
[6] = target: T1, Protoporphyrinogen oxidase (Homo sapiens) (UniProt P50336); experiment: Inhibition of Homo sapiens (human) recombinant protoporphyrinogen oxidase by fluorescence detection
T1 sequence (whole entry): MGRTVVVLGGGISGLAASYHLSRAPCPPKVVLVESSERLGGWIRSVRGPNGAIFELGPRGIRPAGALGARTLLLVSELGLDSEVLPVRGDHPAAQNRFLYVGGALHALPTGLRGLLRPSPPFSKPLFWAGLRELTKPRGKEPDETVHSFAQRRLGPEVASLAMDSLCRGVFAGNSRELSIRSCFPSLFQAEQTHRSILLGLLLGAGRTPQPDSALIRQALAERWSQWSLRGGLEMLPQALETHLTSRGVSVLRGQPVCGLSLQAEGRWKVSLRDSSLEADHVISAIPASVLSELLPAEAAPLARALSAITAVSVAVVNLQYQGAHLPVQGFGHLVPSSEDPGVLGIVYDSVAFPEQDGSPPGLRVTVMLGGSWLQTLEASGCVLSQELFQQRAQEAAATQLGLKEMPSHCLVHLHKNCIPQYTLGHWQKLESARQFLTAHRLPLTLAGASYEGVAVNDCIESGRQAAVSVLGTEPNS

[7] = test system: Brassica juncea; experiment: Herbicidal activity against Brassica juncea assessed as growth inhibition at 150 g/ha postemergence treatment measured after 15 days by Greenhouse test; assay type: functional; details: post-emergence, 360 h, read-out: GI; procedure, shortened: as §1
[8] = test system: Eclipta prostrata; experiment: Herbicidal activity against Eclipta prostrata assessed as growth inhibition at 150 g/ha postemergence treatment measured after 15 days by Greenhouse test; assay type: functional; details: post-emergence, 360 h, read-out: GI; procedure, shortened: as §1

| Ki [6] [µM] | SMILES | inhibition of growth at 150 g/ha [1] [%] | inhibition of growth at 150 g/ha [2] [%] | inhibition of growth at 150 g/ha [3] [%] | inhibition of growth at 150 g/ha [4] [%] | inhibition of growth at 150 g/ha [5] [%] | inhibition of growth at 150 g/ha [7] [%] | inhibition of growth at 150 g/ha [8] [%] |
| --- | --- | --- | --- | --- | --- | --- | --- | --- |
| 1.24 | CCCOC(=O)CSc1nc2cc(N3C(=O)c4ccccc4C3=O)c(F)cc2s1 | 80 | 80 | 50 | < 50 | < 50 | – | – |
| 0.08 | COC(=O)Sc1nc2cc(N3C(=O)C4=C(CCCC4)C3=O)c(F)cc2s1 | – | 80 | < 50 | < 50 | < 50 | 80 | 80 |
| 1.5 | CC(C)OC(=O)CSc1nc2cc(N3C(=O)c4ccccc4C3=O)c(F)cc2s1 | 80 | 80 | < 50 | < 50 | < 50 | – | 60 |
| 1.66 | CCOC(=O)C(C)(C)Sc1nc2cc(N3C(=O)C4=C(CCCC4)C3=O)c(Cl)cc2s1 | – | 80 | < 50 | < 50 | < 50 | < 50 | 60 |
| 0.51 | CCOC(=O)Sc1nc2cc(N3C(=O)c4ccccc4C3=O)c(F)cc2s1 | 80 | 80 | < 50 | < 50 | < 50 | – | 80 |
| 0.18 | CC(C)(C)OC(=O)CSc1nc2cc(N3C(=O)C4=C(CCCC4)C3=O)c(F)cc2s1 | – | 80 | < 50 | 60 | < 50 | 80 | 80 |
| 0.11 | CCOC(=O)CCSc1nc2cc(N3C(=O)C4=C(CCCC4)C3=O)c(F)cc2s1 | – | 80 | < 50 | 50 | 50 | 80 | 80 |
